Screening results as filed in PubChem BioAssay.
This is a sample that favours compounds with a hit; in the whole collection about 1.7% have one here.
PGE2 EP2 inh: inhibitors of human EP2 prostaglandin E2 receptor; C6 glioma cells expressing human EP2, cAMP TR-FRET; cells stimulated with saturating PGE2; inhibition, % at 25 µM; 260,000 tested, 0.52% active; AID 1422;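 active means percent inhibition above 40 after rounding to a whole number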;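 further: rat C6 glioma host cells with rolipram phosphodiesterase inhibitor present; the protocol text gives 20 µM as final concentration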
Target sequence (P43116 whole entry, looked up): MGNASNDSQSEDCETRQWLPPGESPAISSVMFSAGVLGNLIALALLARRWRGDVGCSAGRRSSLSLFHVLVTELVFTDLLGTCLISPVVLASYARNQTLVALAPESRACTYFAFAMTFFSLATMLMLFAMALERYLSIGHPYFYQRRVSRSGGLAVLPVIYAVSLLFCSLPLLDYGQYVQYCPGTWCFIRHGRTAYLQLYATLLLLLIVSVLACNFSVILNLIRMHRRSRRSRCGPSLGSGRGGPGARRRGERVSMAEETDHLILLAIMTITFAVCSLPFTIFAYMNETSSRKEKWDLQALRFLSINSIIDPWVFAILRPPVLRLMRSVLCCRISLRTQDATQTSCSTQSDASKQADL
EP2 mod: EP2 receptor (human) modulation; P43116; EP2-expressing cells, cAMP HTRF FRET, PGE2 co-stimulation; induction, % at 25 µM; 260,000 tested, 0.83% active; AID 940;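 active means compounds whose cAMP rise, as percent of the full-agonist control response, exceeds 60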;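 further: rat C6 glioma line stably carrying human EP2 under a CMV promoter; the protocol text gives 20 µM as final concentration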
Hsp70 activator: Hsp70 transcriptional activation, primary screen; HeLa Hsp70 promoter luciferase reporter, luminescence; scaled: vehicle 0, proteasome-inhibitor control 100%; activation, % at 10 µM; 200,000 tested, 0.04% active;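 active means activation above the mean across all tested compounds plus 3 SD, cutoff set per campaign, cut at about 5.5% in these data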
Dynein transport: dynein cargo transport inhibition. AID 1381. z-score, hits read low. 3617.4 mouse cells, GR-EGFP nuclear translocation imaging; test concentration mostly 20 µM; stimulated with dexamethasone, 1 µM; active compounds read low. 220,000 tested, 0.47% active;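 active means plate z-score of nuclear minus cytoplasmic receptor signal below a set negative limit, without overly bright fluorescence or cell loss, cut at about -3.5 in these data, passing the limit was not always enough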;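 further: z-score of nuclear minus cytoplasmic ring GR-EGFP intensity difference per well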
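Buffer or medium – tet-free medium with charcoal-stripped serum · Signal – automated 10x imaging of fixed Hoechst-stained cells · Also added – dexamethasone agonist, 1.0 µM final, for 30 min · Incubation – induction 48 h, compound 1 h, agonist 30 min · Read-out – GR-EGFP nuclear translocation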
Each line names hits and unclear results; the compound was inactive in the other large screens; ! = not confirmed by another sample.

Cc1ccc(S(=O)(=O)N2CCCC(C(=O)N3CCOCC3)C2)cc1 (configuration not stated)	none (no result: Hsp70 activator, Dynein transport)
Cc1oc(C2CC2)cc1C(=O)N[C@H](C)Cn1nnc2ccccc21	none (no result: PGE2 EP2 inh, Hsp70 activator, Dynein transport)
CCCOc1ccc2ccccc2c1C(c1c(C)[nH][nH]c1=O)c1c(C)[nH][nH]c1=O	none (no result: Hsp70 activator, Dynein transport)
CN1[C@@H](c2ccccc2)CC(=NO)C[C@H]1c1ccccc1	PGE2 EP2 inh 42 (no result: Hsp70 activator, Dynein transport)
CCn1c(N2CCC(C(=O)NCCCn3ccnc3)CC2)nc2ccccc21	none (no result: Hsp70 activator, Dynein transport)
CCc1ccc2[nH]c(=O)c(CN(Cc3ccccc3OC)Cc3nnnn3C(C)(C)CC)cc2c1	EP2 mod 61 (no result: Hsp70 activator, Dynein transport)
COc1ccc(C(=O)C(CCCCC(CN(C)C)C(=O)c2ccc(OC)cc2)CN(C)C)cc1 (configuration not stated)	none (no result: PGE2 EP2 inh)
O=C(O)c1ccc2c(c1C(=O)O)C(=O)OC2(c1ccc(O)cc1)c1ccc(O)cc1	PGE2 EP2 inh 44 (no result: Hsp70 activator, Dynein transport)
O=S(=O)(Nc1nccs1)c1cc(Cl)ccc1Cl	EP2 mod 61
C=CCn1c(N2CCC(C(=O)NC(C)c3cccs3)CC2)nc2ccccc21 (configuration not stated)	none (no result: PGE2 EP2 inh, Hsp70 activator, Dynein transport)
COc1c(C)cccc1C(=O)Nc1sc2c(c1C(N)=O)CCCCC2	none (no result: Hsp70 activator, Dynein transport)
O=C(c1ccccc1)C(CCC(CN1CCOCC1)C(=O)c1ccccc1)CN1CCOCC1 (configuration not stated)	Dynein transport -6.1
O=S(=O)(c1ccc(Br)cc1)N1CCN(S(=O)(=O)c2ccc(Br)cc2)CC1	PGE2 EP2 inh 42 (no result: Hsp70 activator, Dynein transport)
O=C(/C=C/c1ccoc1)c1ccccc1O	none
O=C(O)/C=C/c1cccc(NC(=O)c2ccc(Cl)cc2)c1	none
Cc1ccc2[nH]c(=O)c(CN(Cc3ccc(F)cc3)Cc3nnnn3C3CCCC3)cc2c1	EP2 mod 63 (no result: Hsp70 activator, Dynein transport)
O=C1c2ccccc2[C@@H]([C@H]2c3ccccc3C(=O)c3cc(Br)ccc32)c2ccc(Br)cc21	PGE2 EP2 inh 54 (no result: Hsp70 activator, Dynein transport)
CCc1ccc2[nH]c(=O)c(CN(Cc3ccccc3)Cc3nnnn3C3CCCCC3)cc2c1	EP2 mod 74 (no result: Hsp70 activator, Dynein transport)
COc1ccc(CNC(=O)C(c2ccncc2)N(C(=O)Cc2cccs2)c2ccccc2)cc1 (configuration not stated)	none
FC(F)(F)c1cc(-c2ccccc2)nc(-n2cncn2)n1	none
CC(NC(=O)CCCSc1nc(-c2ccco2)cc(C(F)(F)F)n1)c1ccccc1 (configuration not stated)	PGE2 EP2 inh 42 (no result: Hsp70 activator, Dynein transport)
CC1(C)Cc2cccc(C(=O)Nc3ccc(F)cc3F)c2O1	EP2 mod 82 (no result: Hsp70 activator)
Cc1cc2cc(CN(CCc3ccccc3)Cc3nnnn3C3CCCCC3)c(=O)[nH]c2cc1C	EP2 mod 66 (no result: Hsp70 activator, Dynein transport)
Clc1ccc(-c2nnnn2-c2ccc(Cl)cc2)cc1	none (no result: Hsp70 activator)
Cn1nc(CCC(=O)NCCn2nnn(-c3ccccc3)c2=O)c2ccccc2c1=O	none (no result: Hsp70 activator, Dynein transport)
COc1cc(/C=C/C(=O)N2C(=O)c3cccc(N)c3C2=O)cc(OC)c1OC	none
Cc1ccccc1-c1nnc(SCC(=O)N2c3ccccc3Sc3ccccc32)o1	none (no result: Hsp70 activator, Dynein transport)
Cc1ccc(C)c(OCC(=O)Nc2nc3ccc(S(C)(=O)=O)cc3s2)c1	none (no result: Hsp70 activator, Dynein transport)
Cc1nc(C)n(CCC(=O)N2CCC3(CC2)NC(=O)c2cccnc2N3C)n1	none (no result: Hsp70 activator, Dynein transport)
CCOc1ccc(-c2cnc[nH]2)cc1	none (no result: Hsp70 activator, Dynein transport)
CCC(C)(C)n1nnnc1CN(Cc1ccccc1OC)Cc1cc2cc(C)ccc2[nH]c1=O	none (no result: Hsp70 activator, Dynein transport)
CCOn1c(=O)c(-c2ccc(OC)cc2)[n+]([O-])c2ccccc21	none
C=CCn1c(=O)c(C(=O)NCC)c(O)c2ccccc21	EP2 mod 70 (no result: Hsp70 activator, Dynein transport)
CCOC(=O)c1c(NC(=O)Nc2ccccc2)sc(C)c1C	EP2 mod 62
Brc1ccc(-c2nc3ccccc3s2)s1	PGE2 EP2 inh 124
Cc1oc(C(C)(C)C)cc1C(=O)Nc1cccc(/C=C\C(=O)O)c1	none
Cc1oc2c(c1C(=O)Nc1cccc3ccccc13)CCCC2	none
C[C@@H]1c2ccccc2Cn2cc3c(c21)C(=O)c1cccc(OP(=O)(O)OCc2ccccc2)c1C3=O	PGE2 EP2 inh 42 (no result: Hsp70 activator, Dynein transport)
Oc1cccc2ccc(SSc3ccc4cccc(O)c4n3)nc12	PGE2 EP2 inh 106 (no result: Hsp70 activator, Dynein transport)
CN(C)c1cccc(C(=O)N2CCC(C(=O)c3nc4ccccc4s3)CC2)c1	none (no result: PGE2 EP2 inh, Hsp70 activator, Dynein transport)
Cc1ccc(/C=N/Nc2cc(C)nc(N3CCOCC3)n2)cc1	none (no result: Hsp70 activator)
CCOC(=O)CSc1nc2ccc(Nc3nc(N4CCOCC4)nc(N4CCOCC4)n3)cc2s1	PGE2 EP2 inh 72
O=C(O)/C=C/c1cccc(NC(=O)c2ccccc2)c1	EP2 mod 93 (no result: Hsp70 activator)
CN(C)CC(CCC(CN(C)C)C(=O)c1ccccc1)C(=O)c1ccccc1 (configuration not stated)	Dynein transport -5 (no result: Hsp70 activator)
